Experimental data collected from several papers.
Each line is one published result; the experiments were not run side by side.
Target: Ephrin type-A receptor 1 (EPHA1, Homo sapiens, UniProt P21709)
Residues used in one study (P21709 1-976): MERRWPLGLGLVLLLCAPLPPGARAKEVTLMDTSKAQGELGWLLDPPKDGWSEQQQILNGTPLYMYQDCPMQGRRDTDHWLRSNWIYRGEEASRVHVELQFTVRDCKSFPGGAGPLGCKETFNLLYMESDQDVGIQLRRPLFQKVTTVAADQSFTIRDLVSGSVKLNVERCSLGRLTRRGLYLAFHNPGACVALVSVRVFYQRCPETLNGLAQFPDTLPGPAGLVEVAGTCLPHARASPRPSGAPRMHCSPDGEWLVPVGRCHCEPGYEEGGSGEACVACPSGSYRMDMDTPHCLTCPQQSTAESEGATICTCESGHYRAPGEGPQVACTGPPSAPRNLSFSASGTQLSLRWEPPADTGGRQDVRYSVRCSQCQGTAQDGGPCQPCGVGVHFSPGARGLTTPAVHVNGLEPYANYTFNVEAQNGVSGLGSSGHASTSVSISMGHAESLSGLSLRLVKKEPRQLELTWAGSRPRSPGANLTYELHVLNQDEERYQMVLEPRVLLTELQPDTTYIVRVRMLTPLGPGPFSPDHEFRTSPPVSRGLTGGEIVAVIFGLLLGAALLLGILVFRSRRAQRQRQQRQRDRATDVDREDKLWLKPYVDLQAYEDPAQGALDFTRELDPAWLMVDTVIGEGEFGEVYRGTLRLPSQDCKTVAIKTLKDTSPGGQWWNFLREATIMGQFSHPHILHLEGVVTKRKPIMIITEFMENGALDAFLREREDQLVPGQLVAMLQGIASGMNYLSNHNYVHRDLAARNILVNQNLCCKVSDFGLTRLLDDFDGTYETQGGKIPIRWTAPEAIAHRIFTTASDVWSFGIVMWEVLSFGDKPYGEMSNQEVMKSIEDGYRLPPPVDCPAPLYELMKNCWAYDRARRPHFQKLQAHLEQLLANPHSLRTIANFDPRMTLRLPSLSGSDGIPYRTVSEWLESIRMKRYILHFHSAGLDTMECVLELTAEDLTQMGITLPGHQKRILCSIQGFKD

Structure (SMILES)	effect on	technique	tested at	remaining binding
CC(C)CC(=O)N1CCc2nc(-c3ccc(Br)cc3)nc(N(C)Cc3ccccc3)c2C1	cell-free assay	competition with immobilised ligand	0.1 µM	100%
COc1ccnn2ncc(-c3ccnc(N(C)C)n3)c12	binding	–	1 µM	100%
COc1ncc2cc3ccccc3nc2c1C#N	cell-free assay	competition with immobilised ligand	5 µM	95%
Cc1nc(Cc2cccc(C(F)(F)F)c2)sc1-c1ccc(C(N)=O)nc1	cell-free assay	competition with immobilised ligand	1 µM	81%
CN(c1nccc(-c2cnn3ncccc23)n1)C1CC1	binding	–	1 µM	99%
O=C(c1ccc(Nc2ncc(Cl)c(-c3cc4ccccc4s3)n2)cc1)N1CCC(N2CCCC2)CC1	binding	competition with immobilised ligand	1 µM	16%
C[C@@H]1CCN(c2nccc(-c3cnn4ncccc34)n2)C1	binding	–	1 µM	100%
CCS(=O)(=O)c1cc2cc(C[C@@](O)(CC(C)(C)c3ccc(F)cc3C(N)=O)C(F)(F)F)[nH]c2cn1	cell-free assay	competition with immobilised ligand	1 µM	99%
N[C@H]1CCN(c2nccc(-c3cnn4ncccc34)n2)C1	binding	–	1 µM	100%
O=C(NCCCN1CCOCC1)c1ccc(Nc2nccc(-c3cc4ccccc4s3)n2)cc1	binding	competition with immobilised ligand	1 µM	44%
CSc1cccnc1N1CCN(Cc2nc3ccccc3[nH]2)CC1	cell-free assay	competition with immobilised ligand	1 µM	100%
Cc1cnc(Nc2ccc(C(=O)N3CCC(N4CCCC4)CC3)cc2)nc1-c1cc2ccccc2s1	binding	competition with immobilised ligand	1 µM	3.9%
O=C(Nc1c[nH]nc1C(=O)NC1CCNCC1)c1cc(F)cc(F)c1	binding	competition with immobilised ligand	1 µM	100%
CN(CCCC(F)(F)F)c1nccc(-c2cnn3ncccc23)n1	binding	–	1 µM	76%
CCN1CCN(Cc2ccc(C(=O)Nc3ccc(C)c(Oc4ccc5c(c4)CC(=O)N5)c3)cc2C(F)(F)F)CC1	binding	competition with immobilised ligand	1 µM	77%
CNC(=O)[C@@H]1CC[C@@H](n2c(-c3ccc4cnccc4c3)nc3ccc(C(=O)NCc4cccc(C(N)=O)c4)cc32)C1	binding	competition with immobilised ligand	1 µM	100%
CC(=O)N1CCC(c2ccc(C(=O)NC(=N)N)cc2C(F)(F)F)CC1	cell-free assay	competition with immobilised ligand	1 µM	100%
c1cncc(-c2cccc(Nc3nccc(NC4CCCCC4)n3)c2)c1	binding	competition with immobilised ligand	10 µM	51%
CNCc1ccccc1-c1csc([C@@H](C)Nc2nc(C)nc3cc(OC)c(OC)cc23)c1	cell-free assay	competition with immobilised ligand	1 µM	79%
c1cnn2ncc(-c3ccnc(N4CCC45COC5)n3)c2c1	binding	–	1 µM	89%
